Experimental data from ChEMBL document CHEMBL1155848 (J Med Chem, 2008).
One block for each compound: values may come before it.

Assays:
Cytochrome P450 3A4 [1] = target: T1, Cytochrome P450 3A4 (Homo sapiens, UniProt P08684); assay: Inhibition of human recombinant CYP3A4 using 7-benzyloxyquinoline substrate; type: ADME
Procedure, shortened: (§1)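 Recombinant human CYP450 microsomal protein (0.1 mg/mL) with substrate and a concentration range of compound (dissolved in methanol), preincubated 10 min at 37 °C in 50 mM potassium phosphate pH 7.4. Reaction started with an NADPH-generating system. Fluorescent metabolite formation followed over 10 min. Rates converted to percent of mean control rate, and IC50 derived from the plot. Miconazole served as positive control.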

HUVEC [2] = assay: Inhibition of VEGF-induced HUVEC proliferation by BrdU incorporation method after 72 hrs; type: functional, cell-based; conditions: Homo sapiens
Procedure, shortened: (§2)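 HUVEC seeded in 5% FBS medium on type 1 collagen, held overnight at 37 °C, 5% CO2. Inhibitor at various concentrations added in serum-free medium. After 30 min, VEGF (10 ng/mL) or bFGF (0.3 ng/mL) added. Cells incubated a further 72 h, with BrdU (10 µM) present for the last 18–24 h. Incorporation read by ELISA; IC50 from fit of y = Vmax(1 − x/(K + x)).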

Cytochrome P450 2C9 = Cytochrome P450 2C9 (Homo sapiens, UniProt P11712); assay: Inhibition of human recombinant CYP2C9; type: ADME
Cytochrome P450 2C19 = Cytochrome P450 2C19 (Homo sapiens, UniProt P33261); assay: Inhibition of human recombinant CYP2C19; type: ADME
Procedure, shortened: (§3)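 Recombinant human CYP450 microsomal protein (0.1 mg/mL) with substrate in 50 mM potassium phosphate, pH 7.4. Compound (range of concentrations, methanol) preincubated 10 min at 37 °C. Reaction started with an NADPH-generating system. Fluorescent metabolite formation followed over 10 min. Rates converted to percent of mean control; IC50 from the slope of the plot. Miconazole included as positive control.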

Cytochrome P450 2D6 = Cytochrome P450 2D6 (Homo sapiens, UniProt P10635); assay: Inhibition of human recombinant CYP2D6; type: ADME; procedure, shortened: as §3
Cytochrome P450 3A4 [3] = target: T1, Cytochrome P450 3A4; assay: Inhibition of human recombinant CYP3A4 using diethoxyfluorescein substrate; type: ADME; procedure, shortened: as §1
[4] = target: T2, Vascular endothelial growth factor receptor 2 (Homo sapiens, UniProt P35968); assay: Inhibition of VEGFR2
HUVEC [5] = assay: Inhibition of basic-fibroblast growth factor-induced HUVEC proliferation; type: functional, cell-based; conditions: Homo sapiens; procedure, shortened: as §2
HUVEC [6] = assay: Inhibition of VEGF-induced HUVEC proliferation; type: functional, cell-based; conditions: Homo sapiens; procedure, shortened: as §2
[7] = Clearance in rat at 10 mg/kg; type: ADME, organism-based; set-up: dose 10 mg/kg; conditions: in vivo
[8] = Oral bioavailability in rat at 10 mg/kg; type: ADME, organism-based; conditions: in vivo
[9] = target: T2, Vascular endothelial growth factor receptor 2; assay: Inhibition of human recombinant VEGFR2
[10] = Clearance in dog at 1 mg/kg; type: ADME, organism-based, Canis lupus familiaris; set-up: dose 1 mg/kg; conditions: in vivo
[11] = Oral bioavailability in dog at 1 mg/kg; type: ADME, organism-based, Canis lupus familiaris; conditions: in vivo
[12] = Clearance in monkey at 5 mg/kg; type: ADME, organism-based, Macaca mulatta; set-up: dose 5 mg/kg; conditions: rhesus monkey, in vivo
[13] = Oral bioavailability in monkey at 5 mg/kg; type: ADME, organism-based, Macaca mulatta; conditions: rhesus monkey, in vivo
[14] = AUC (0 to infinity) in mouse at 10 mg/kg, po; type: ADME, organism-based; set-up: time infinity, dose 10 mg/kg, route oral; conditions: plasma
[15] = AUC (0 to infinity) in mouse at 30 mg/kg, po; type: ADME, organism-based; set-up: dose 30 mg/kg, route oral, time infinity; conditions: plasma
[16] = AUC (0 to infinity) in mouse at 100 mg/kg, po; type: ADME, organism-based; set-up: time infinity, dose 100 mg/kg, route oral; conditions: plasma
[17] = Plasma concentration in mouse at 10 mg/kg, po after 12 hrs; type: ADME, organism-based; set-up: dose 10 mg/kg, route oral
[18] = Plasma concentration in mouse at 30 mg/kg, po after 12 hrs; type: ADME, organism-based; set-up: dose 30 mg/kg, route oral
[19] = Plasma concentration in mouse at 100 mg/kg, po after 12 hrs; type: ADME, organism-based; set-up: dose 100 mg/kg, route oral
Mus musculus [20] = assay: Inhibition of angiogenesis in Swiss Nu/Nu mouse assessed as hemoglobin content at 10 mg/kg, po by bFGF/matrigel plug assay; type: functional
Mus musculus [21] = assay: Inhibition of angiogenesis in Swiss Nu/Nu mouse assessed as hemoglobin content at 30 mg/kg, po by bFGF/matrigel plug assay; type: functional
Mus musculus [22] = assay: Inhibition of angiogenesis in Swiss Nu/Nu mouse assessed as hemoglobin content at 100 mg/kg, po by bFGF/matrigel plug assay; type: functional
HT-29 [23] = assay: Antitumor activity against human HT29 cells xenografted in mouse assessed as inhibition of tumor growth at 10 mg/kg, po relative to control; type: functional
HT-29 [24] = assay: Antitumor activity against human HT29 cells xenografted in mouse assessed as inhibition of tumor growth at 30 mg/kg, po relative to control; type: functional
HT-29 [25] = assay: Antitumor activity against human HT29 cells xenografted in mouse assessed as inhibition of tumor growth at 100 mg/kg, po relative to control; type: functional
[26] = Antitumor activity against human A375P cells xenografted in mouse assessed as inhibition of tumor growth at 10 mg/kg, po relative to control; type: functional
[27] = Antitumor activity against human A375P cells xenografted in mouse assessed as inhibition of tumor growth at 30 mg/kg, po relative to control; type: functional
[28] = Antitumor activity against human A375P cells xenografted in mouse assessed as inhibition of tumor growth at 100 mg/kg, po relative to control; type: functional
HN5 [29] = assay: Antitumor activity against human HN5 cells xenografted in mouse assessed as inhibition of tumor growth at 10 mg/kg, po relative to control; type: functional
HN5 [30] = assay: Antitumor activity against human HN5 cells xenografted in mouse assessed as inhibition of tumor growth at 30 mg/kg, po relative to control; type: functional
HN5 [31] = assay: Antitumor activity against human HN5 cells xenografted in mouse assessed as inhibition of tumor growth at 100 mg/kg, po relative to control; type: functional
[32] = Protein binding in mouse plasma by equilibrium dialysis; type: ADME, cell-free; conditions: read-out: PPB

T1 sequence (P08684 whole entry): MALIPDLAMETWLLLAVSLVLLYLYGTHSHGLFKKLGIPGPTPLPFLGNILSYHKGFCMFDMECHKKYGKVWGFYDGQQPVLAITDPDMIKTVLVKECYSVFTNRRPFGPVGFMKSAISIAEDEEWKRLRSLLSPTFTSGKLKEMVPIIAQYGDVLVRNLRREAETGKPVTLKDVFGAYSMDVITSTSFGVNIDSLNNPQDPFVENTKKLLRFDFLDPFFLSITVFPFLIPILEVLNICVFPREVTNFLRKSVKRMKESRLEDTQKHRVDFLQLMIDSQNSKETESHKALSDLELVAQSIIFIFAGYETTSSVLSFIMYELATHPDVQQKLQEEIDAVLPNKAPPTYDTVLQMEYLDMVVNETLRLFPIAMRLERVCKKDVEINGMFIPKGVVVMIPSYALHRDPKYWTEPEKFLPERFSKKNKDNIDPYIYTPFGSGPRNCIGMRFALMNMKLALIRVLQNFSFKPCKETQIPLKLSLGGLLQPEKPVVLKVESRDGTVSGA
Sequence of Cytochrome P450 2C19 (P33261 whole entry): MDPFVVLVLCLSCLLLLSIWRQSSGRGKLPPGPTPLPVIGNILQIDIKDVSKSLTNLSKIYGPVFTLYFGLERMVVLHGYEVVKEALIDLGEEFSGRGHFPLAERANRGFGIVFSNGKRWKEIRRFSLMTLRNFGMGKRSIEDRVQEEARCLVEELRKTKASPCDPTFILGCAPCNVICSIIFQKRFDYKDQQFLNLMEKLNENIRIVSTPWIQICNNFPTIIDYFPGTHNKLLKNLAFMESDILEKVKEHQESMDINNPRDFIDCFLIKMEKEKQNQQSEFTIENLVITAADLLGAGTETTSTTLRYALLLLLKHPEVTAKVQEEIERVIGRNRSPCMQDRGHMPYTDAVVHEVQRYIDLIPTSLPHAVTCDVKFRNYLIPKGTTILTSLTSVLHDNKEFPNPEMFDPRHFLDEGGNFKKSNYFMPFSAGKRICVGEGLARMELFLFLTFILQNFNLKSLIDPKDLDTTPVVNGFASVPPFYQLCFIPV
T2 sequence (P35968 whole entry): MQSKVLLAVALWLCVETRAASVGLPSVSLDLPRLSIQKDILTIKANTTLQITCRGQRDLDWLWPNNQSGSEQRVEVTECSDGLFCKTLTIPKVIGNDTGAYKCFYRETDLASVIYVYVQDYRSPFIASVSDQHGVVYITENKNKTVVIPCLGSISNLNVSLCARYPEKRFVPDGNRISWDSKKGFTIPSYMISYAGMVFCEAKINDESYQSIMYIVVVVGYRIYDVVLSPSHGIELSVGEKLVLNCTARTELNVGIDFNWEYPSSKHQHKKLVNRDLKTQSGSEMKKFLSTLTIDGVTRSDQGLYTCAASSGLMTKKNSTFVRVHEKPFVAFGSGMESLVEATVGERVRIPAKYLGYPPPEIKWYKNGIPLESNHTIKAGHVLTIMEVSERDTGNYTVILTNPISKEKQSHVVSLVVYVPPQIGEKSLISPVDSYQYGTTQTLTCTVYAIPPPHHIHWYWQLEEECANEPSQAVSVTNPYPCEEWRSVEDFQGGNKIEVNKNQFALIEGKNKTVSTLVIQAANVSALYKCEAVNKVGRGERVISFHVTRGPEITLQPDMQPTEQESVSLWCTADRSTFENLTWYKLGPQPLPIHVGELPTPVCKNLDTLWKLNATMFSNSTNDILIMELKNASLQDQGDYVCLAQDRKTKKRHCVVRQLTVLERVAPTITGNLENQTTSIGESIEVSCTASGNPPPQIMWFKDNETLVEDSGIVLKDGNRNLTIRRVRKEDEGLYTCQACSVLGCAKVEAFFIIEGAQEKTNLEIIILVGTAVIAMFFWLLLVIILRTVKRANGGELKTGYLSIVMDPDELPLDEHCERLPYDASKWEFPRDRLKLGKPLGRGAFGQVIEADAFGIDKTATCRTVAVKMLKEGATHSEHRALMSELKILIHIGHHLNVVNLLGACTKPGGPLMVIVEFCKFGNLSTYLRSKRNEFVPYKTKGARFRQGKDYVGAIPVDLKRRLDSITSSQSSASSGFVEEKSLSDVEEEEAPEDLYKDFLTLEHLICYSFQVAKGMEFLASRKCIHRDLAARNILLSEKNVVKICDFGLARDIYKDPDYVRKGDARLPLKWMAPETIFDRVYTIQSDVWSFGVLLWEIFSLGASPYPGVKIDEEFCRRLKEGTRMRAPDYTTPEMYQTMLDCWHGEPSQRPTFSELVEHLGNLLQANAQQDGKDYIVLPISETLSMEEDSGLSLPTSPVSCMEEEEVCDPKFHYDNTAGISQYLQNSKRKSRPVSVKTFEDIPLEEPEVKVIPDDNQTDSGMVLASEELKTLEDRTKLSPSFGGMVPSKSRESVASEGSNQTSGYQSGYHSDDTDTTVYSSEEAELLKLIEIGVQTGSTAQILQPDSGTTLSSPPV
Sequence of Cytochrome P450 2C9 (P11712 whole entry): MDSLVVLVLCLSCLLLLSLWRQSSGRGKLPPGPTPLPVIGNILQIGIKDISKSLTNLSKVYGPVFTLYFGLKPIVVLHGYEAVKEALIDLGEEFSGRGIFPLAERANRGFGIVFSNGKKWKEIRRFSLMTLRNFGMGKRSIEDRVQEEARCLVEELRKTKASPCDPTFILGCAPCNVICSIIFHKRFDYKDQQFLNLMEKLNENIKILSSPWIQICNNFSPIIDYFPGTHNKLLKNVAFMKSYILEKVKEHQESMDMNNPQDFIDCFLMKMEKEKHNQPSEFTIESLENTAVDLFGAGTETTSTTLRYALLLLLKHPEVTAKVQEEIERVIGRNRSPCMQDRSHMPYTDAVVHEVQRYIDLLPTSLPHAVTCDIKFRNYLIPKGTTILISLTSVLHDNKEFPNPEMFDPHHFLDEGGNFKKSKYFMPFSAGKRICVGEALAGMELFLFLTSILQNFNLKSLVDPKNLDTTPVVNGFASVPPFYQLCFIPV
Sequence of Cytochrome P450 2D6 (P10635 whole entry): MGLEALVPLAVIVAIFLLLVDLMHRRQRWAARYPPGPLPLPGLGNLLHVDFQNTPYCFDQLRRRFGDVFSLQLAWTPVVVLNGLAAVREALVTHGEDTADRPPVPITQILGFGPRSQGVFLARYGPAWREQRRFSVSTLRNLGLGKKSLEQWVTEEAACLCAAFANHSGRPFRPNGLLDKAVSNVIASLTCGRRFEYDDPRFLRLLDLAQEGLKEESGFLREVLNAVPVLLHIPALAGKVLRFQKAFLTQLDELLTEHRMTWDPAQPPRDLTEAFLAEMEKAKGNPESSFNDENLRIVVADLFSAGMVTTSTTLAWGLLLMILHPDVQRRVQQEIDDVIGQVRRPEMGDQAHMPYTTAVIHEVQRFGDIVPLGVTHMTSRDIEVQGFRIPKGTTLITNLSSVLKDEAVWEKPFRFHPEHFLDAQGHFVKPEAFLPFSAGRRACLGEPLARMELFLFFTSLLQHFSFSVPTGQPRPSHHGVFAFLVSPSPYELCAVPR

- IC50 (Cytochrome P450 3A4 [1]): 31 µM
- IC50 (Cytochrome P450 2C9): 1.4 µM
- IC50 (Cytochrome P450 2C19): 20 µM
- IC50 (Cytochrome P450 2D6): 16 µM
- IC50 (Cytochrome P450 3A4 [3]): 16 µM
SMILES: Cc1c2ccc(N(C)c3ccnc(Nc4cccc(S(N)(=O)=O)c4)n3)cc2nn1C
- IC50 (HUVEC [2]): 0.023 µM

- IC50 [4]: 0.0063 µM
SMILES: Cc1ccc(Nc2ccnc(Nc3cccc(Br)c3)n2)cc1O
- IC50 (HUVEC [5]): 3.5 µM
- IC50 (HUVEC [6]): 0.54 µM

- IC50 [4]: 0.4 µM
SMILES: Fc1cnc(Nc2cccc(Br)c2)nc1Nc1cccc(Br)c1

- clearance [7]: 10 mL/min/kg
- bioavailability [8]: 65%
SMILES: CCS(=O)(=O)c1ccc(OC)c(Nc2nccc(N(C)c3ccc4c(C)n[nH]c4c3)n2)c1

- IC50 (Cytochrome P450 3A4 [1]): 79 µM
- IC50 (Cytochrome P450 2C9): 0.5 µM
- IC50 (Cytochrome P450 2C19): 1.4 µM
- IC50 (Cytochrome P450 2D6): 66 µM
- IC50 (Cytochrome P450 3A4 [3]): 74 µM
SMILES: Cc1c2ccc(N(C)c3ccnc(Nc4cccc(S(N)(=O)=O)c4)n3)cc2nn1Cc1ccccc1
- IC50 (HUVEC [2]): 11 µM

- IC50 (Cytochrome P450 3A4 [1]): 45 µM
- IC50 (Cytochrome P450 2C9): 9 µM
- IC50 (Cytochrome P450 2C19): 33 µM
- IC50 (Cytochrome P450 2D6): 33 µM
- IC50 (Cytochrome P450 3A4 [3]): 27 µM
SMILES: Cc1nc2cc(N(C)c3ccnc(Nc4cccc(S(N)(=O)=O)c4)n3)ccc2n1C
- IC50 (HUVEC [2]): 1.4 µM

SMILES: Cc1n[nH]c2cc(N(C)c3ccnc(Nc4cccc(S(N)(=O)=O)c4)n3)ccc12
- IC50 (Cytochrome P450 3A4 [1]): 16 µM
- IC50 (HUVEC [2]): 0.094 µM
- IC50 (Cytochrome P450 2C9): 0.7 µM
- IC50 (Cytochrome P450 2C19): 7.2 µM
- IC50 (Cytochrome P450 2D6): 4.8 µM
- IC50 (Cytochrome P450 3A4 [3]): 7.6 µM

- IC50 (Cytochrome P450 3A4 [1]): 3.9 µM
- IC50 (Cytochrome P450 2C9): 2.9 µM
- IC50 (Cytochrome P450 2C19): 9.2 µM
- IC50 (Cytochrome P450 2D6): 18 µM
- IC50 (Cytochrome P450 3A4 [3]): 4.7 µM
SMILES: CN(c1ccc2cn(C)nc2c1)c1ccnc(Nc2cccc(S(N)(=O)=O)c2)n1
- IC50 (HUVEC [2]): 0.11 µM

- IC50 [9]: 0.0006 µM
SMILES: COc1cc2ncnc(Nc3ccc(C)c(O)c3)c2cc1OC

- IC50 (Cytochrome P450 3A4 [1]): 1.7 µM
- IC50 (Cytochrome P450 2C9): 15 µM
- IC50 (Cytochrome P450 2C19): 26 µM
- IC50 (Cytochrome P450 2D6): 25 µM
- IC50 (Cytochrome P450 3A4 [3]): 26 µM
SMILES: Cc1nc2ccc(N(C)c3ccnc(Nc4cccc(S(N)(=O)=O)c4)n3)cc2n1C
- IC50 (HUVEC [2]): 2.8 µM

- IC50 [4]: 0.0017 µM
SMILES: COc1cc2ncnc(Nc3ccc4c(C)n[nH]c4c3)c2cc1OC

- clearance [7]: 40 mL/min/kg
- bioavailability [8]: 28%
SMILES: CCS(=O)(=O)c1ccc(OC)c(Nc2nccc(Nc3ccc4c(C)n[nH]c4c3)n2)c1
- IC50 (HUVEC [5]): 13 µM
- IC50 (HUVEC [6]): 0.13 µM

- clearance [7]: 16 mL/min/kg
- bioavailability [8]: 85%
SMILES: COc1cc(Nc2nccc(Nc3ccc4c(C)n[nH]c4c3)n2)cc(OC)c1OC [GW612286X]
- IC50 (HUVEC [6]): 0.18 µM

- IC50 (Cytochrome P450 3A4 [1]): 1.7 µM
- IC50 (Cytochrome P450 2C9): 1 µM
- IC50 (Cytochrome P450 2C19): 9.3 µM
- IC50 (Cytochrome P450 2D6): 6.3 µM
- IC50 (Cytochrome P450 3A4 [3]): 13 µM
SMILES: Cc1nn(C)c2cc(N(C)c3ccnc(Nc4cccc(S(N)(=O)=O)c4)n3)ccc12 [GW770220A]
- IC50 (HUVEC [2]): 1.4 µM

- clearance [7]: 1.4 mL/min/kg
- bioavailability [8]: 72%
- clearance [10]: 1.4 mL/min/kg
- bioavailability [11]: 47%
- clearance [12]: 1.4 mL/min/kg
- bioavailability [13]: 65%
- AUC(0-inf) [14]: 220 µg·h/mL
- AUC(0-inf) [15]: 657 µg·h/mL
- AUC(0-inf) [16]: 1140 µg·h/mL
- concentration at 12 h [17]: 6320 ng/mL
- concentration at 12 h [18]: 24800 ng/mL
- concentration at 12 h [19]: 38500 ng/mL
- fraction unbound [32]: < 0.001
SMILES: Cc1ccc(Nc2nccc(N(C)c3ccc4c(C)n(C)nc4c3)n2)cc1S(N)(=O)=O [PAZOPANIB]
- inhibition in vivo at 10 mg/kg (Mus musculus [20]): 0%
- inhibition in vivo at 30 mg/kg (Mus musculus [21]): 57%
- inhibition in vivo at 100 mg/kg (Mus musculus [22]): 83%
- inhibition in vivo at 10 mg/kg (HT-29 [23]): 32%
- inhibition in vivo at 30 mg/kg (HT-29 [24]): 59%
- inhibition in vivo at 100 mg/kg (HT-29 [25]): 69%
- inhibition in vivo at 10 mg/kg [26]: 16%
- inhibition in vivo at 30 mg/kg [27]: 35%
- inhibition in vivo at 100 mg/kg [28]: 55%
- inhibition in vivo at 10 mg/kg (HN5 [29]): 99%
- inhibition in vivo at 30 mg/kg (HN5 [30]): 102%
- inhibition in vivo at 100 mg/kg (HN5 [31]): 110%

SMILES: COc1cc2/c(=N/c3ccc(Br)cc3F)nc[nH]c2cc1OCC1CCN(C)CC1 [VANDETANIB]
- IC50 (HUVEC [6]): 0.4 µM
